Experimental data reported in ChEMBL document CHEMBL1130878 (Bioorg Med Chem Lett, 1998).
One block for each compound: values may come before it.

Experiments:
[1] = molecular target: T1, Endothelin receptor type B (Sus scrofa, UniProt P35463); experiment: In vitro ability to inhibit specific [125I]ET1 binding to porcine kidney (inner medulla) membranes Endothelin B receptor
T1 sequence (P35463 whole entry): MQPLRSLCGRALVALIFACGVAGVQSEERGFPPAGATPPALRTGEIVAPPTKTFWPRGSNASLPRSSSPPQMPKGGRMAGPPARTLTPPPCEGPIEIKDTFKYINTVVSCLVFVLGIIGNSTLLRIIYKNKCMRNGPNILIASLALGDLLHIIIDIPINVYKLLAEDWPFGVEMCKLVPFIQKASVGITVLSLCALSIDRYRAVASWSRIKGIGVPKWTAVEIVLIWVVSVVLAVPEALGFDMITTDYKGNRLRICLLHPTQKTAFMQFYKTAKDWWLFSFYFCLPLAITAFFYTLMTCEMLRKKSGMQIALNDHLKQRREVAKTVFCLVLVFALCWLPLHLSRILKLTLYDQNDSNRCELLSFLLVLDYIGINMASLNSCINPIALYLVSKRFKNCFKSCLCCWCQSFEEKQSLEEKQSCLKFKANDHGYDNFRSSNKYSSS

[2] = molecular target: T2, Endothelin-1 receptor (Rattus norvegicus, UniProt P26684); experiment: In vitro ability to inhibit specific [125I]ET1 binding to rat aorta membranes Endothelin A receptor; type: tissue-based
T2 sequence (P26684 whole entry): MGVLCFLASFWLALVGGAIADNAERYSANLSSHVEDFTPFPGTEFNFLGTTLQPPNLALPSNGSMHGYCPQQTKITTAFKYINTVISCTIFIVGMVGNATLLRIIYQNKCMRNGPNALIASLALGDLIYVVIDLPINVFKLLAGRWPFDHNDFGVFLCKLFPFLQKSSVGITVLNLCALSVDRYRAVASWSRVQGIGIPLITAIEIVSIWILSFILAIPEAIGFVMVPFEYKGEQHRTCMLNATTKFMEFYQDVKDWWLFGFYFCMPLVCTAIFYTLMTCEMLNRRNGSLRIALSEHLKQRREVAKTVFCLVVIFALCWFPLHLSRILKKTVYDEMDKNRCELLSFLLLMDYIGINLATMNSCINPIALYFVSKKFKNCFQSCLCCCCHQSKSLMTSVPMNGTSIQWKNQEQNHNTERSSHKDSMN

[3] = species on record: Oryctolagus cuniculus; experiment: Compound was evaluated for the functional assay performed by obtaining sarafotoxin 6c concentration-response curves [pA2(ETB)] in isolated rabbit jugularis vein
[4] = species on record: Rattus norvegicus; experiment: Compound was evaluated for the functional assay performed by obtaining ET-1 concentration-response curves [pA2(ETA)] in isolated rat aortic rings; settings: Aorta, read-out: pA2 (converted)
Summary of the method: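 Functional ETA assay: ET-1 concentration-response curves in isolated rat aortic rings with the endothelium removed. Antagonism is expressed as pA2.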

SMILES: COc1ccc(C/C(C(=O)c2ccc(OC)cc2)=C(/C(=O)O)c2ccc3nsnc3c2)cc1
IC50 [1]: 1800 nM
IC50 [2]: 28 nM

SMILES: COc1cc(C/C(C(=O)c2cc(OC)c(OC)c(OC)c2)=C(/C(=O)O)c2ccc3nsnc3c2)cc(OC)c1OC
IC50 [1]: 340 nM
IC50 [2]: 3.7 nM

SMILES: COc1ccc(C(=O)/C(Cc2ccc(OC(C)(C)C)cc2)=C(\C(=O)O)c2ccc3nsnc3c2)cc1
IC50 [1]: 1600 nM
IC50 [2]: 580 nM

SMILES: COc1ccc(C(=O)/C(Cc2cccc(OC)c2)=C(\C(=O)O)c2ccc3nsnc3c2)cc1
IC50 [1]: 1000 nM
IC50 [2]: 3.4 nM

SMILES: CCCCN(CCCC)C(=O)CN1C[C@H](c2ccc3c(c2)OCO3)[C@@H](C(=O)O)[C@@H]1c1ccc(OC)cc1
Kb [3]: 794 nM
Kb [4]: 2.51 nM

SMILES: COc1ccc(C(=O)/C(Cc2cc(OC)c(OC)c(OC)c2)=C(\C(=O)O)c2ccc3c(c2)OCO3)cc1 [PD-156707 SODIUM]
IC50 [1]: 340 nM
Kb [3]: > 3160 nM
Kb [4]: 25.1 nM
IC50 [2]: 1.3 nM

SMILES: COc1ccc(C(=O)/C(Cc2ccccc2)=C(\C(=O)O)c2ccc3nsnc3c2)cc1
IC50 [1]: 1200 nM
Kb [4]: 25.1 nM
IC50 [2]: 26 nM

The next lines start with results.

IC50 [1]: 290 nM
IC50 [2]: 65 nM
SMILES: COc1cc(C/C(C(=O)c2ccc(OC(C)C)c(F)c2)=C(/C(=O)O)c2ccc3nsnc3c2)cc(OC)c1OC

IC50 [1]: 340 nM
IC50 [2]: 0.3 nM
SMILES: COc1ccc(C(=O)/C(Cc2cc(OC)c(OC)c(OC)c2)=C(\C(=O)O)c2ccc3nsnc3c2)cc1
Kb [3]: 794 nM
Kb [4]: 3.16 nM

IC50 [1]: 550 nM
IC50 [2]: 64 nM
SMILES: COc1cc(C/C(C(=O)c2ccc(OC(C)C)cc2)=C(/C(=O)O)c2ccc3nsnc3c2)cc(OC)c1OC

IC50 [1]: 260 nM
IC50 [2]: 1.4 nM
SMILES: COc1ccc(C(=O)/C(Cc2cc(OC)c(OC)c(OC)c2)=C(\C(=O)O)c2ccc3nsnc3c2)cc1C

IC50 [2]: 12 nM
SMILES: COc1cc(F)ccc1C(=O)/C(Cc1cc(OC)c(OC)c(OC)c1)=C(\C(=O)O)c1ccc2nsnc2c1

IC50 [2]: 3 nM
SMILES: COc1ccc(C(=O)/C(Cc2cc(OC)c(OC)c(OC)c2)=C(\C(=O)O)c2ccc3nsnc3c2)c(F)c1
